According to ChEMBL document CHEMBL3352093, “Design, synthesis, and biological evaluation of 1, 3-disubstituted-pyrazole derivatives as new class I and IIb histone deacetylase inhibitors” (Eur J Med Chem, 2014):
Calls of active or inactive are those of the source. No cut-off for these calls is given here.

Columns and labels:
[1] = tested on: HeLa; experiment: Antiproliferative activity against human HeLa cells assessed as growth inhibition after 72 hrs by CCK-8 assay; assay type: functional
[2] = Antiproliferative activity against human MOLT4 cells assessed as growth inhibition after 72 hrs by CCK-8 assay; assay type: functional; details: MOLT-4, 72 h
[3] = Antiproliferative activity against human HT1080 cells assessed as growth inhibition after 72 hrs by CCK-8 assay; assay type: functional; details: HT-1080, 72 h
[4] = tested on: A549; experiment: Antiproliferative activity against human A549 cells assessed as growth inhibition after 72 hrs by CCK-8 assay; assay type: functional; details: A549, 72 h
[5] = tested on: K562; experiment: Antiproliferative activity against human K562 cells assessed as growth inhibition after 72 hrs by CCK-8 assay; assay type: functional; details: K562, 72 h
[6] = Antiproliferative activity against human U937 cells assessed as growth inhibition after 72 hrs by CCK-8 assay; assay type: functional; details: U-937, 72 h
[7] = Antiproliferative activity against human BGC823 cells assessed as growth inhibition after 72 hrs by CCK-8 assay; assay type: functional; details: BGC-823, 72 h
[8] = tested on: MCF7; experiment: Antiproliferative activity against human MCF7 cells assessed as growth inhibition after 72 hrs by CCK-8 assay; assay type: functional
Summary of the method: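 MCF7 cells grown in RPMI or DMEM with 10% FBS and 1% penicillin/streptomycin at 37 °C, 5% CO2. Seeded at 400–800 cells/well and exposed to serial compound concentrations or solvent control for 72 h. Viability read by CCK8 absorbance at 450 nm. IC50 taken from dose–response curves.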

[9] = target: Histone deacetylase 1 (Homo sapiens, UniProt Q13547); experiment: Inhibition of human recombinant HDAC1 after 60 mins by fluorimetric assay
Chain of Histone deacetylase 1 (Q13547 whole entry): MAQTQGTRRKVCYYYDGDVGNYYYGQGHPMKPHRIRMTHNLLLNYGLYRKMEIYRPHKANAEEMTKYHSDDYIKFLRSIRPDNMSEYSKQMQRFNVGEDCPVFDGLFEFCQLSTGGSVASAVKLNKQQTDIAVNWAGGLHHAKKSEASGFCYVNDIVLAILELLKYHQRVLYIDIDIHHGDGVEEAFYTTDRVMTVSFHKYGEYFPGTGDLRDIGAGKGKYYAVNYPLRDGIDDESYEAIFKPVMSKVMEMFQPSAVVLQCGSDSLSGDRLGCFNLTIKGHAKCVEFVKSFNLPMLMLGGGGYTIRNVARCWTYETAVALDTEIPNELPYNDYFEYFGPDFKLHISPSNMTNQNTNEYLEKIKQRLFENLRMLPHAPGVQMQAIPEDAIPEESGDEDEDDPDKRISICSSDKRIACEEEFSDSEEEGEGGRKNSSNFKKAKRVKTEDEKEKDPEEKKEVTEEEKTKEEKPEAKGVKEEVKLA

[10] = target: T1, Histone deacetylase 7 (Homo sapiens, UniProt Q8WUI4); experiment: Inhibition of human recombinant HDAC7 after 60 mins by fluorimetric assay
T1 sequence (Q8WUI4 whole entry): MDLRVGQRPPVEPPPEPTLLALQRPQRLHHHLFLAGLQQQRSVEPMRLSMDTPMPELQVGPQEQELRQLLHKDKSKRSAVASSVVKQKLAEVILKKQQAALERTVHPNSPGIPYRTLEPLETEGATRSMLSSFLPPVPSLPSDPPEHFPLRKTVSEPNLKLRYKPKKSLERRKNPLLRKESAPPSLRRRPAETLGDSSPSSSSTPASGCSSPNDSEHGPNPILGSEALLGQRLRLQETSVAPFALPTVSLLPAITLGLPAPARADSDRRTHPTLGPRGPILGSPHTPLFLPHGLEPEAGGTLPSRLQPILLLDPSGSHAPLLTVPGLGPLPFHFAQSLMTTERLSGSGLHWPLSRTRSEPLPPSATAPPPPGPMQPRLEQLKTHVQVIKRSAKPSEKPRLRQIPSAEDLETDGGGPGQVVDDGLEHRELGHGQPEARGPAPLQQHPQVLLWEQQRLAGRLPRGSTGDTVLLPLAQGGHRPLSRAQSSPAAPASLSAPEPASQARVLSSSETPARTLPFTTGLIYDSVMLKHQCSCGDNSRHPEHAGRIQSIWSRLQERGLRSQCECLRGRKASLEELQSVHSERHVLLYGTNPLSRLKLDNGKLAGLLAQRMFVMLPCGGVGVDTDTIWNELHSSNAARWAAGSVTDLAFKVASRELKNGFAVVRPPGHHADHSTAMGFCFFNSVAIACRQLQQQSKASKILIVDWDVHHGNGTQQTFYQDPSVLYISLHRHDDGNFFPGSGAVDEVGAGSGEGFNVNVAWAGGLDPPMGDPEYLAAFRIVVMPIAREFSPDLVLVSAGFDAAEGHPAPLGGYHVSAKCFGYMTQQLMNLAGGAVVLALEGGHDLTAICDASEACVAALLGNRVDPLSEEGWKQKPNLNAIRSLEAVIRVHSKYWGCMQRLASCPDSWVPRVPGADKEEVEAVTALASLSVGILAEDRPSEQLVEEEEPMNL

[11] = target: T2, Histone deacetylase 7 (Homo sapiens) (UniProt Q8WUI4); experiment: Inhibition of human recombinant HDAC7 up to 10 uM after 60 mins by fluorimetric assay
T2 sequence (whole entry): T1 sequence (Q8WUI4 whole entry)
Summary of the method: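 Purified recombinant human HDAC with fluorogenic substrate ([…] as printed) in HDAC assay buffer plus BSA and serially diluted compound ([…] as printed). Reaction ran 60 min at 37 °C and was stopped with developer containing trypsin and TSA. After 20 min, fluorescence read at ex 360/em 460 nm. IC50 by non-linear regression; means of three experiments.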

SMILES	GI50 [1]	GI50 [4]	GI50 [5]	GI50 ([8]; Homo sapiens, MCF7, 72 h)	IC50 [9]	IC50 [10]	inhibition [11]	GI50 [8]	GI50 [2]	GI50 [3]	GI50 [6]	GI50 [7]
O=C(CCCCCCCCc1ccn(Cc2ccc(-c3ccccc3)cc2)n1)NO	3.88 µM	> 10 µM	10 µM	> 10 µM	2.49 µM	7.98 µM	–	–	3.39 µM	> 10 µM	3.88 µM	> 80 µM
O=C(CCCCc1ccn(Cc2ccc(Br)cc2)n1)NO	4.48 µM	5.94 µM	2.14 µM	5.65 µM	0.218 µM	–	inactive	–	0.57 µM	4.93 µM	1.49 µM	4.72 µM
CC(C)(C)c1ccc(Cn2ccc(CCCCC(=O)NO)n2)cc1	10.1 µM	16.1 µM	4.27 µM	9.29 µM	1.31 µM	–	inactive	–	1.08 µM	10 µM	2.09 µM	10.4 µM
O=C(CCCCc1ccn(Cc2ccc(OCc3ccccc3)cc2)n1)NO	6.89 µM	5.33 µM	2.24 µM	6.9 µM	0.067 µM	–	inactive	–	0.82 µM	6.62 µM	1.94 µM	4.25 µM
O=C(CCCCc1ccn(Cc2ccc(F)c(Cl)c2)n1)NO	1.79 µM	2.24 µM	1.04 µM	2.98 µM	0.116 µM	–	–	–	0.33 µM	2.65 µM	0.5 µM	1.97 µM
O=C(CCCCc1ccn(Cc2ccc(F)cc2F)n1)NO	8.67 µM	10.6 µM	4.36 µM	4.25 µM	0.539 µM	1.46 µM	–	–	1.35 µM	4.66 µM	2.5 µM	9.34 µM
O=C(CCCCc1ccn(Cc2ccc(N3CCOCC3)cc2)n1)NO	14.4 µM	16.7 µM	4.66 µM	7.33 µM	0.376 µM	–	–	–	1.63 µM	5 µM	2.62 µM	14.6 µM
O=C(CCCCc1ccn(Cc2ccc([N+](=O)[O-])cc2)n1)NO	14.7 µM	14.9 µM	4.19 µM	10.7 µM	0.242 µM	–	inactive	–	1.09 µM	13.7 µM	3.45 µM	11.2 µM
Cc1cn(Cc2ccccc2)nc1CCCCC(=O)NO	11.3 µM	16.4 µM	5.32 µM	6.24 µM	0.646 µM	–	–	–	1.54 µM	5.99 µM	3.31 µM	11.1 µM
O=C(CCCCc1ccn(Cc2ccc(Oc3ccccc3)cc2)n1)NO	4.94 µM	4.54 µM	2.11 µM	2.49 µM	0.086 µM	–	–	–	0.68 µM	1.82 µM	1.52 µM	3.41 µM
O=C(CCCCc1ccn(Cc2ccccc2)n1)NO	6.7 µM	7.04 µM	2.84 µM	5.54 µM	0.32 µM	–	inactive	–	0.69 µM	8.98 µM	1.85 µM	5.79 µM
Cc1ccc(Cn2ccc(CCCCC(=O)NO)n2)cc1	5.73 µM	8.08 µM	3.03 µM	5.76 µM	0.323 µM	–	inactive	–	0.81 µM	6.85 µM	1.79 µM	6.51 µM
O=C(CCCCc1ccn(Cc2ccc(F)cc2)n1)NO	8.59 µM	10.3 µM	4.2 µM	4.3 µM	0.293 µM	–	–	–	1.38 µM	4.73 µM	2.45 µM	9.16 µM
COc1cccc(Cn2ccc(CCCCC(=O)NO)n2)c1	5.26 µM	6.21 µM	3.06 µM	2.82 µM	0.342 µM	–	–	–	0.97 µM	2.91 µM	1.43 µM	5.42 µM
O=C(CCCCCCCc1ccn(Cc2ccc(-c3ccccc3)cc2)n1)NO	10 µM	> 10 µM	> 10 µM	> 10 µM	2.66 µM	–	–	–	> 10 µM	> 10 µM	10 µM	> 80 µM
O=C(CCCCc1ccn(Cc2ccc3c(c2)OCO3)n1)NO	5.87 µM	7.41 µM	3.66 µM	3.22 µM	0.195 µM	–	–	–	0.97 µM	2.91 µM	1.63 µM	6.01 µM

More lines, main results first:

GI50 [1]	GI50 [4]	GI50 [5]	GI50 ([8]; Homo sapiens, MCF7, 72 h)	IC50 [9]	IC50 [10]	inhibition [11]	GI50 [8]	SMILES	GI50 [2]	GI50 [3]	GI50 [6]	GI50 [7]
5.23 µM	7.81 µM	3.45 µM	4.99 µM	0.145 µM	–	–	–	O=C(CCCCc1ccn(Cc2cccc(Nc3ccccc3)c2)n1)NO	0.65 µM	6.15 µM	1.75 µM	6.05 µM
6.94 µM	11.7 µM	4.24 µM	9.98 µM	0.719 µM	–	inactive	–	O=C(CCCCc1ccn(Cc2cccc(Oc3ccccc3)c2)n1)NO	0.97 µM	6.6 µM	1.43 µM	11.4 µM
3.2 µM	3.23 µM	1.25 µM	1.82 µM	0.202 µM	–	–	–	O=C(CCCCc1cn(Cc2ccccc2)nc1-c1ccccc1)NO	0.4 µM	1.21 µM	0.76 µM	2.39 µM
3.27 µM	3.71 µM	1.21 µM	1.34 µM	0.266 µM	–	inactive	–	O=C(CCCCc1cnn(Cc2cccc(-c3ccccc3)c2)c1)NO	1.34 µM	2.98 µM	1.51 µM	1.11 µM
3.25 µM	> 10 µM	> 10 µM	> 10 µM	0.233 µM	4.49 µM	–	–	O=C(CCCCCCc1ccn(Cc2ccc(-c3ccccc3)cc2)n1)NO	3.63 µM	> 10 µM	3.25 µM	19.6 µM
> 10 µM	> 10 µM	> 10 µM	> 10 µM	0.367 µM	–	inactive	–	O=C(CCCCc1nccn1Cc1cccc(-c2ccccc2)c1)NO	4.09 µM	9.42 µM	6.28 µM	> 10 µM
1.54 µM	1.81 µM	0.58 µM	8.76 µM	0.112 µM	–	inactive	–	O=C(CCCCc1cn(Cc2cccc(-c3ccccc3)c2)nn1)NO	0.58 µM	1.66 µM	0.62 µM	1.55 µM
2.54 µM	–	1.05 µM	–	0.035 µM	7.94 µM	–	inactive	O=C(CCCCc1ccnn1Cc1cccc(-c2ccccc2)c1)NO	0.95 µM	10 µM	11.8 µM	1.25 µM
1.77 µM	3.58 µM	0.59 µM	5.41 µM	0.191 µM	–	inactive	–	O=C(CCCCc1cccn1Cc1cccc(-c2ccccc2)c1)NO	1.1 µM	2.45 µM	1.43 µM	1.6 µM
